EC50 data for one molecule are collected here from ChEMBL document CHEMBL4266027, “Cyanobufalins: Cardioactive Toxins from Cyanobacterial Blooms” (J Nat Prod, 2018).

Molecules are shown by their SMILES.

The subject of one assay is SK-OV-3. Kind of assay: Cytotoxicity against human SKOV3 cells assessed as decrease in cell viability after 72 hrs by MTS assay. It is filed as functional, cell-based. The settings on record: SK-OV-3, 72 h. Put shortly: (§1)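 Cell proliferation assay using the MTS reagent. Compounds were tested as a dilution series, and EC50 values were derived from the concentration–response data.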
For orientation: Tetrazolium dyes change colour on reduction, which living cells bring about.

A further assay has as its system HCT-116. Kind of assay: Cytotoxicity against human HCT116 cells assessed as decrease in cell viability after 72 hrs by MTS assay. As to conditions: HCT-116, 72 h. It is filed as functional, cell-based. The procedure, abridged: as §1
The subject of a further assay is HepG2. The experiment in a line: Cytotoxicity against human HepG2 cells assessed as decrease in cell viability after 72 hrs by MTS assay. It counts as functional, cell-based. The settings on record: HepG2, 72 h. Put shortly:
as §1

Another assay concerns MES-SA. The experiment in a line: Cytotoxicity against human MESSA cells assessed as decrease in cell viability after 72 hrs by MTS assay. It counts as functional, cell-based. Put shortly: as §1
The test system of the next assay is MES-SA/Dx5. The experiment in a line: Cytotoxicity against human MES-SA/Dx5 cells assessed as decrease in cell viability after 72 hrs by MTS assay. It counts as functional, cell-based. As to conditions: MES-SA/Dx5, 72 h. Put shortly:
as §1

For the next assay, the system named is 786-0. The experiment in a line: Cytotoxicity against human 786-O cells assessed as decrease in cell viability after 72 hrs by MTS assay. It is filed as functional, cell-based. As to conditions: 786-0, 72 h. The procedure, abridged:
as §1

The next assay deals with MCF7. Kind of assay: Cytotoxicity against human MCF7 cells assessed as decrease in cell viability after 72 hrs by MTS assay. As to conditions: MCF7, 72 h. It is filed as functional, cell-based. Put shortly: as §1
The next assay deals with BXPC-3. Kind of assay: Cytotoxicity against human BxPC3 cells assessed as decrease in cell viability after 72 hrs by MTS assay. It counts as functional, cell-based. As to conditions: BXPC-3, 72 h. The procedure, abridged:
as §1

The next assay has as its system U-87 MG. The experiment in a line: Cytotoxicity against human U87MG cells assessed as decrease in cell viability after 72 hrs by MTS assay. It is filed as functional, cell-based, U-87MG ATCC. The procedure, abridged: as §1
A further assay has as its system NCI-H1975. The experiment in a line: Cytotoxicity against human NCI-H1975 cells assessed as decrease in cell viability after 72 hrs by MTS assay. It is filed as functional, cell-based. As to conditions: NCI-H1975, 72 h. The procedure, abridged: as §1
The test system of a further assay is HUVEC. The experiment in a line: Cytotoxicity against human HUVEC cells assessed as decrease in cell viability after 72 hrs by MTS assay. It is filed as cell-based. The procedure, abridged: as §1
In the next assay the test system is CCRF S-180. Kind of assay: Cytotoxicity against mouse S180 cells assessed as decrease in cell viability after 72 hrs by MTS assay. It counts as functional, cell-based. The settings on record: CCRF S-180, 72 h. The procedure, abridged:
as §1

The term EC50 denotes the midpoint of the concentration-response curve. Consider `CC1(C)[C@H]2OC(=O)O[C@H]2[C@@H](O)[C@]2(C=O)[C@H]3CC[C@]4(C)[C@@H](c5ccc(=O)oc5)[C@@H](Cl)C[C@]4(O)C3=CC[C@@H]12`, for which the EC50 stood at 530 nM in the assay with SK-OV-3; 610 nM with HCT-116; 1300 nM in the assay on HepG2; 940 nM in the assay on MES-SA; 720 nM with MES-SA/Dx5; 350 nM in the assay on 786-0. For the same molecule, the EC50 in the assay with MCF7 was 960 nM; in the assay with BXPC-3, 1000 nM; with U-87 MG it was 610 nM; with NCI-H1975, 590 nM; in the assay on HUVEC it was 800 nM; in the assay on CCRF S-180, more than 20000 nM.
